# Species: Rattus norvegicus
# Assay: Ability to inhibit N-formyl-methionyl-leucyl-phenylalanine (fMLP)-stimulated release of myeloperoxidase (MPO) from rat polymorphonuclear leukocytes (PMN).
# Format: functional
# How it was run: (§1)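 Peritoneal PMN were taken from Harlan Sprague-Dawley rats (150-250 g), with >90% viability by trypan blue and >90% PMN by Wright-Giemsa stain. Cells in suspension (2 × 10^7 cells/mL) were stimulated with 0.1 μM fMLP for 30 min at 37 °C in the presence of test agent. MPO in the supernatant was measured by MPO-catalyzed oxidation of o-dianisidine.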
row,Compound,IC50 [µM]
1,COc1cc(C(O)/C=C/c2ccncc2)cc(OC)c1OC (stereo not drawn),> 100
2,N#Cc1ccc(C(=O)/C=C/c2ccncc2)cc1,123
3,COc1cc(C(=O)/C=C(\C)c2ccncc2)cc(OC)c1OC,> 100
4,COc1cc(C(=O)/C(C)=C/c2ccncc2)cc(OC)c1OC,> 100
5,CO/N=C(\C=C\c1ccncc1)c1cc(OC)c(OC)c(OC)c1,> 100
6,O=C(c1ccccc1)c1ccc(-c2cccnc2)cc1,> 100
7,C(=C\c1noc2ccccc12)/c1ccncc1,> 100
8,O=C(/C=C/c1ccncc1)c1cccc(Cl)c1,69
9,O=C(/C=C/c1ccncc1)c1ccc(C(F)(F)F)cc1,204
10,COc1cc(C(=O)CCc2ccncc2)cc(OC)c1OC,> 100
11,O=C1c2ccccc2-c2ccc(-c3cccnc3)cc21,> 100
12,COc1cc(C(=O)/C=C/c2cc[n+](C)cc2)cc(OC)c1OC,> 50
13,O=C(c1ccccc1)c1cccc(-c2cccnc2)c1,> 100
14,O=C(/C=C/c1ccncc1)c1ccc(Cl)cc1,60
15,O=c1cc(-c2cccnc2)oc2ccccc12,> 100
16,O=C(c1ccccc1)c1ccccc1-c1cccnc1,> 100
17,N#Cc1cccc(C(=O)/C=C/c2ccncc2)c1,85
18,O=C1c2ccccc2-c2cccc(-c3cccnc3)c21,> 100
19,O=C(c1ccccc1)c1ccc2ncccc2c1,> 100

# Other lines, results leading:
row,IC50 [µM],Compound
1,50,O=C(/C=C/c1ccncc1)c1ccco1
2,7,COc1cc(C(=O)/C=C/c2ccncc2)cc(OC)c1OC
3,11,CN(C)c1ccc(C(=O)/C=C/c2ccncc2)cc1
4,39,Cc1cccc(C(=O)/C=C/c2ccncc2)c1
5,30,COc1cc(C(=O)/C=C/c2cccnc2)cc(OC)c1OC
6,19,CN(C)c1cccc(C(=O)/C=C/c2ccncc2)c1
7,33,CSc1ccc(C(=O)/C=C/c2ccncc2)cc1
8,30,O=C(/C=C/c1ccncc1)c1cccs1
9,16,O=C(C#Cc1ccncc1)c1ccccc1
10,41,O=C(/C=C/c1ccncc1)c1cccc(C(F)(F)F)c1
11,18,COc1cc(C(=O)/C=C/c2ccccn2)cc(OC)c1OC
12,49,O=C(/C=C/c1ccncc1)c1ccccc1
13,47,CC(C)(C)c1ccc(C(=O)/C=C/c2ccncc2)cc1

# Species: Rattus norvegicus
# Assay: Tested for ability at 50 uM to inhibit N-formyl-methionyl-leucyl-phenylalanine (fMLP) stimulated release of Myeloperoxidase (MPO) from rat polymorphonuclear leukocytes (PMN)
# Format: functional
# How it was run: as §1
row,Compound,inhibition at 50 µM [%]
1,COc1cc(/C=C\C(=O)c2ccncc2)cc(OC)c1OC,28
